Measurements as given in ChEMBL document CHEMBL1649436, “Antiviral activity of MK-4965, a novel nonnucleoside reverse transcriptase inhibitor” (Antimicrob Agents Chemother, 2009).

Key:
Format in all cases: functional
[1] = system: Human immunodeficiency virus 1; assay: Antiviral activity against HIV1 CRF02_AG harboring mutant reverse transcriptase relative to HIV1 CNDO with wild type reverse transcriptase
Outline: (§1)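 Single-cycle PhenoScreen assay run by Monogram Biosciences, using viruses carrying RT sequences from clinical isolates, subtypes/CRFs or PI/NRTI-resistant clade B viruses; nine serial drug concentrations; activity expressed relative to drug-sensitive reference strain CNDO (protease and RT from NL4-3), with multidrug-resistant MDRC4 as assay-performance control.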

[2] = system: Human immunodeficiency virus 1; assay: Antiviral activity against HIV1 CRF17_BF harboring mutant reverse transcriptase relative to HIV1 CNDO with wild type reverse transcriptase; outline: as §1
[3] = system: Human immunodeficiency virus 1; assay: Antiviral activity against NRTI-, PI-resistant HIV1 harboring mutant reverse transcriptase relative to HIV1 CNDO with wild type reverse transcriptase; outline: as §1
[4] = system: Human immunodeficiency virus 1; assay: Antiviral activity against HIV1 clade F1 harboring mutant reverse transcriptase relative to HIV1 CNDO with wild type reverse transcriptase
[5] = system: Human immunodeficiency virus 1; assay: Antiviral activity against HIV1 isolate R8 harboring wild type reverse transcriptase infected in human MT4 cells assessed as inhibition of viral replication after 72 hrs in presence of 50% human serum; settings: Human immunodeficiency virus 1, isolate R8, MT4, 72 h
Outline: (§2)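 Multiple-cycle assay: MT-4 cells (2.5 × 10^5) infected with R8-based virus at low MOI, no inhibitor, 24 h at 37°C, 5% CO2; washed, reseeded at 5 × 10^4 cells in RPMI 1640 with 10% FBS or 50% type AB human serum; threefold serial dilutions from 833 nM to 0.32 nM; 72 h; p24 in medium by AlphaScreen; EC95 = lowest concentration giving ≥95% p24 reduction versus untreated.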

[6] = system: Human immunodeficiency virus 1; assay: Antiviral activity against HIV1 CRF01_AE harboring mutant reverse transcriptase relative to HIV1 CNDO with wild type reverse transcriptase; outline: as §1
[7] = system: Human immunodeficiency virus 1; assay: Antiviral activity against HIV1 clade A harboring mutant reverse transcriptase relative to HIV1 CNDO with wild type reverse transcriptase
[8] = system: Human immunodeficiency virus 1; assay: Antiviral activity against HIV1 clade G harboring mutant reverse transcriptase relative to HIV1 CNDO with wild type reverse transcriptase
[9] = system: Human immunodeficiency virus 1; assay: Antiviral activity against HIV1 clade C harboring mutant reverse transcriptase relative to HIV1 CNDO with wild type reverse transcriptase
[10] = system: Human immunodeficiency virus 1; assay: Antiviral activity against HIV1 isolate R8 harboring reverse transcriptase Y181C mutant infected in human MT4 cells assessed as inhibition of viral replication after 72 hrs in presence of 10% FBS; settings: Human immunodeficiency virus 1, isolate R8, MT4, 72 h; outline: as §2
[11] = system: Human immunodeficiency virus 1; assay: Antiviral activity against HIV1 isolate R8 harboring reverse transcriptase K103N mutant infected in human MT4 cells assessed as inhibition of viral replication after 72 hrs in presence of 10% FBS; settings: Human immunodeficiency virus 1, isolate R8, MT4, 72 h; outline: as §2
[12] = system: Human immunodeficiency virus 1; assay: Antiviral activity against NRTI-resistant HIV1 harboring mutant reverse transcriptase relative to HIV1 CNDO with wild type reverse transcriptase; outline: as §1
[13] = system: Human immunodeficiency virus 1; assay: Antiviral activity against PI-resistant HIV1 harboring mutant reverse transcriptase relative to HIV1 CNDO with wild type reverse transcriptase; outline: as §1
[14] = system: Human immunodeficiency virus 1; assay: Antiviral activity against HIV1 isolate R8 harboring reverse transcriptase K103N and Y181C mutant infected in human MT4 cells assessed as inhibition of viral replication after 72 hrs in presence of 50% human serum; settings: Human immunodeficiency virus 1, isolate R8, MT4, 72 h; outline: as §2
[15] = system: Human immunodeficiency virus 1; assay: Antiviral activity against HIV1 clade B harboring mutant reverse transcriptase relative to HIV1 CNDO with wild type reverse transcriptase
[16] = system: Human immunodeficiency virus 1; assay: Antiviral activity against HIV1 isolate R8 harboring reverse transcriptase Y181C mutant infected in human MT4 cells assessed as inhibition of viral replication after 72 hrs in presence of 50% human serum; settings: Human immunodeficiency virus 1, isolate R8, MT4, 72 h; outline: as §2
[17] = system: Human immunodeficiency virus 1; assay: Antiviral activity against HIV1 isolate R8 harboring reverse transcriptase K103N mutant infected in human MT4 cells assessed as inhibition of viral replication after 72 hrs in presence of 50% human serum; settings: Human immunodeficiency virus 1, isolate R8, MT4, 72 h; outline: as §2
[18] = system: Human immunodeficiency virus 1; assay: Antiviral activity against HIV1 isolate R8 harboring wild type reverse transcriptase infected in human MT4 cells assessed as inhibition of viral replication after 72 hrs in presence of 10% FBS; settings: Human immunodeficiency virus 1, isolate R8, MT4, 72 h; outline: as §2
[19] = system: Human immunodeficiency virus 1; assay: Antiviral activity against HIV1 clade H harboring mutant reverse transcriptase relative to HIV1 CNDO with wild type reverse transcriptase
[20] = system: Human immunodeficiency virus 1; assay: Antiviral activity against HIV1 clade D harboring mutant reverse transcriptase relative to HIV1 CNDO with wild type reverse transcriptase
[21] = system: Human immunodeficiency virus 1; assay: Antiviral activity against HIV1 isolate R8 harboring reverse transcriptase K103N and Y181C mutant infected in human MT4 cells assessed as inhibition of viral replication after 72 hrs in presence of 10% FBS; settings: Human immunodeficiency virus 1, isolate R8, MT4, 72 h; outline: as §2

| SMILES | fold change (FC) [1] | fold change (FC) [2] | fold change (FC) [3] | fold change (FC) [4] | fold change (FC) [6] | fold change (FC) [7] | fold change (FC) [8] | fold change (FC) [9] | fold change (FC) [12] | fold change (FC) [13] | fold change (FC) [15] | fold change (FC) [19] | fold change (FC) [20] | also measured |
| --- | --- | --- | --- | --- | --- | --- | --- | --- | --- | --- | --- | --- | --- | --- |
| Nc1ccn([C@@H]2CS[C@H](CO)O2)c(=O)n1 [LAMIVUDINE] | 1.31 | 1.37 | 5.96 |  |  |  |  |  |  |  |  |  |  |  |
| Cc1ccnc2c1NC(=O)c1cccnc1N2C1CC1 [NEVIRAPINE] | 0.4 | 0.83 | 0.32 | 0.73 | 0.67 | 0.94 | 1.25 | 0.7 | 0.49 | 1.05 | 1.25 | 0.13 | 0.35 | EC95 [5]: 0.464 µM; EC95 [10]: > 8 µM; EC95 [11]: > 8 µM; EC95 [14]: > 8 µM; EC95 [16]: > 8 µM; EC95 [17]: > 8 µM; EC95 [18]: 0.438 µM; EC95 [21]: > 8 µM |
| C[C@H](Cn1cnc2c(N)ncnc21)OCP(=O)(O)O [TENOFOVIR ANHYDROUS] | 0.93 | 0.83 | 2.43 | 0.96 | 0.78 | 0.95 | 0.96 | 0.97 | 1.97 | 0.82 | 0.94 | 0.67 | 0.74 |  |
